Only some compounds are listed: those with a hit (about 5.7% of all), similar ones and a draw of the others.
SKKanGAS inh: blocks kanamycin growth of S. pyogenes SKKanGAS strain; AID 1662; inhibition, % at 7.5 µM; BacTiter-Glo, 6 h; 300,000 tested, 1.3% active;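 active = mean replicate score, as percent of positive control median, at least 50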;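 note: strain carries kanamycin resistance gene driven by streptokinase promoter and grows in 40 µg/ml kanamycin; loss of luminescence reflects streptokinase promoter inhibition or plain growth inhibition; 0% = median of DMSO wells and 100% = positive control at its reference dose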
CSC inhib: cancer stem cell inhibition. cancer stem cell-like cells viability, luminescence. inhibition, % at 7.5 µM. 300,000 tested, 1.1% active. AID 2717; in the data active = inhibition above about 75%; tested in HMLE shEcad cells
Mdm2-MdmX inh: disrupts the human Mdm2-MdmX interaction; SaOS-2 split-luciferase Mdm2/MdmX complementation, luminescence; O15151+Q00987; 330,000 tested, 3% active; inhibition, % at 8 µM;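 active = inhibition of at least 50% at 8 µM in the primary screen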
Target sequence (O15151 whole entry, looked up): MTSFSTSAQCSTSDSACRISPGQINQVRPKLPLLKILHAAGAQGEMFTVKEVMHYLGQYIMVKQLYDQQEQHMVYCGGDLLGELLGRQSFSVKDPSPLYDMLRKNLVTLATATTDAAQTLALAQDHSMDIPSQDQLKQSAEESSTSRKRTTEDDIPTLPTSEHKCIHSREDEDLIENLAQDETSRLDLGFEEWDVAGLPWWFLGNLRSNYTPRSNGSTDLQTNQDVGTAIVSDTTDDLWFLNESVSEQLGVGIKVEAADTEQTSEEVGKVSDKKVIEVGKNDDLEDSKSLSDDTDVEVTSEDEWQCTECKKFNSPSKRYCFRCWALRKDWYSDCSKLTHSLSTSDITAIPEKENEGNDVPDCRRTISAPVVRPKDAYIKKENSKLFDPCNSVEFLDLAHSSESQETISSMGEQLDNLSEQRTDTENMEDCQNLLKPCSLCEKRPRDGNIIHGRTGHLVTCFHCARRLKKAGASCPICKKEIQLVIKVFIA
Target sequence (Q00987 whole entry, looked up): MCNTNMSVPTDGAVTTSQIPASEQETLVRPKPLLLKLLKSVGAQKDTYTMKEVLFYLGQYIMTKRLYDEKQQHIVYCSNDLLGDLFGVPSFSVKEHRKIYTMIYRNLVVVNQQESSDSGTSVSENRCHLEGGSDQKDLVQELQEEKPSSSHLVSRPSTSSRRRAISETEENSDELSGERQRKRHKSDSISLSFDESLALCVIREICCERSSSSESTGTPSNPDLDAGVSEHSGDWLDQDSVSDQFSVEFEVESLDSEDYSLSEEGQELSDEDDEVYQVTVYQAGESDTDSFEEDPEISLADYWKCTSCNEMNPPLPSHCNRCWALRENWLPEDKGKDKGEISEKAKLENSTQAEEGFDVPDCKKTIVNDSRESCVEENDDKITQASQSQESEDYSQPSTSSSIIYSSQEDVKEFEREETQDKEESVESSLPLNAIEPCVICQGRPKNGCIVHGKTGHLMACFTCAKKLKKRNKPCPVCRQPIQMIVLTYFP
T cruzi inh: T. cruzi replication inhibition; T. cruzi beta-gal in NIH3T3, luminescence, 90 h; inhibition, % (concentration not given with the values); 300,000 tested, 1.4% active;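 active = mean inhibition across valid replicates above about 55%, limit read from the data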;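 note: signal also drops with host cell toxicity which is not excluded here; 0% = plate median of DMSO wells and 100% = zero luminescence signal; higher percent means less beta-gal luminescence so fewer parasites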
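assay system = mouse NIH/3T3 fibroblasts infected with β-gal-expressing T. cruzi Tulahuen C4 | input = 5,000 NIH/3T3 host cells per well | buffer or medium = DMEM plus 2% FBS | timing = 3 h host attachment, then at least 90 h co-culture | measured by = GalScreen luminescence, 60 min | evaluation = luminescence reflecting intracellular parasite burden, expressed as percent inhibition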
Beta cell apopt: blocks beta cell apoptosis. AID 435005. protection from apoptosis, % (no concentration beside the values). INS-1E cytokine-induced death, ATP luminescence, 48 h; percent of positive-control rescue, neutral wells zero. 300,000 tested, 0.8% active;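 active = Every replicate reaches about 75%, or at least half do and their mean reaches it too, limit read from the data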;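 note: 0% = cytokine-treated negative control wells and 100% = positive control rescue; higher means more ATP so stronger rescue from cytokine killing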
Calb FLC: affects C. albicans growth with fluconazole. 300,000 tested, 0.57% active. growth inhibition, % (concentration not given with the values). C. albicans CaCi-2 (fluconazole-resistant clinical isolate) + fluconazole, Alamar Blue growth, 48 h;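 active = growth inhibition above about 58% in most replicates, limit read from the data, passing the limit was not always enough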;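 note: all wells also contain fluconazole at 8 µg/ml as a sub-toxic cotreatment; 0% = median of DMSO wells and 100% = median of geldanamycin control wells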
Mdm2-MdmX conf: confirmation of human Mdm2/MdmX interaction inhibitors. shares compounds with Mdm2-MdmX inh. Mdm2-MdmX binding, luminescent assay. inhibition, % at 8 µM. 10,000 tested, 55% active. AID 489028; in the data active = inhibition above about 40%
FLuc counter: counter-screen for Mdm2/MdmX inhibitors: full-length luciferase | shares compounds with Mdm2-MdmX inh | SaOS-2 full-length luciferase counterscreen, luminescence | inhibition, % at 8 µM | 6,200 tested, 77% active | AID 504607;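 active = mean inhibition at 8 µM reaching about 37%, which flags the compound as non-specific, limit read from the data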;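 note: p53-null SaOS-2 cells with luciferase driven by a doxycycline-inducible promoter; compound on cells about two nights before reading with doxycycline added after day one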
The depositor's hits bear a star; . = no result shown.

SMILES | SKKanGAS inh | CSC inhib | Mdm2-MdmX inh | T cruzi inh | Beta cell apopt | Calb FLC | Mdm2-MdmX conf | FLuc counter
COc1cc(-c2ccc3oc(-c4ccsc4)c(C#CC4(O)CCCCC4)c3c2)cc(OC)c1OC | 39.7 | 73.4 | 51.5* | 40.9 | 15.5 | 16.4 | 9.3 | .
O=C(NCc1cccnc1)c1ccc(NS(=O)(=O)c2cccc([N+](=O)[O-])c2)cc1 | . | -12.6 | 16.4 | . | -0.1 | . | . | .
Cc1ccc(Sc2c(C=O)c3ccccc3n2C)cc1 | 31.7 | -4.0 | 81.2* | 7.2 | -7.2 | 2.5 | 70.6* | 53.1*
COc1ccc(-c2csc3nc(-c4cccnc4)nc(Cl)c23)cc1OC | 13.7 | 49.8 | 81.1* | -46.7 | 19.1 | 12.5 | 30.8 | .
O=C(Nc1nc(NC(=O)c2ccco2)n(-c2ccccc2)n1)c1ccccc1 | -15.6 | 26.9 | 74.4* | 1.7 | 89.1* | -23.0 | 63.6* | 45.8*
CSc1nc(SCC(=O)NCc2ccco2)c2c3c(sc2n1)COC(C)(C)C3 | -4.8 | . | 50.7* | 1.1 | 11.7 | -1.8 | 40.8* | 67.9*
NC(=O)c1ccccc1Nc1nc2nc3ccccc3c(=O)n2cc1Br | 46.1 | 15.4 | 73.7* | 1.7 | -1.2 | 0.8 | -4.8 | .
Cc1ccc(-c2nn3c(C)nnc3c3ccccc23)cc1S(=O)(=O)NCCO | 6.6 | 4.1 | 38.3 | -4.1 | 4.8 | 14.9 | . | .
COc1ccc(-c2oc3ccccc3c(=O)c2OC(=O)c2ccc(C)cc2)cc1 | -8.6 | 20.2 | 79.5* | 11.5 | 7.8 | 7.3 | 52.7* | 16.6
O=C(c1ccco1)N1CCN(C(=O)c2cc(-c3ccccc3)nc3ccccc23)CC1 | -6.8 | . | 3.9 | 12.2 | -1.6 | 2.5 | . | .
Cc1cnc(CNC(=O)CC2C(=O)NCCN2Cc2cccc(F)c2F)cn1 (configuration not stated) | -0.4 | 1.3 | 21.8 | -17.0 | 1.5 | -2.9 | . | .
C[C@H]1COC(=O)CC/C=C\C[C@H](CC(=O)N(CCO)Cc2ccccc2)C(=O)N1 | . | -11.4 | -0.5 | . | -1.8 | . | . | .
CCOc1cccc(/C=N/NC(=O)c2cc(-c3cccn3C)n[nH]2)c1O | 18.3 | -6.0 | 62.9* | 1.0 | . | 24.4 | 62.5* | 51.6*
N/C(=N\OC(=O)c1cccc2ccccc12)c1ccc(Br)cc1 | -3.6 | -2.6 | 98.3* | 0.8 | 11.8 | 4.1 | 79.8* | 93.6*
N#Cc1ccc(S(=O)(=O)NC2CCCCNC2=O)cc1 (configuration not stated) | -7.9 | -4.8 | 31.5 | 0.1 | -4.2 | -3.5 | . | .
Cc1cnc(C(=O)OCC(=O)Nc2cccc(S(=O)(=O)N3CCOCC3)c2)cn1 | . | -12.3 | 6.7 | . | 0.4 | . | . | .
Cc1ccc(/C=C/c2nc3ccccc3s2)s1 | 8.7 | 5.7 | 7.6 | 6.3 | 7.2 | -4.2 | . | .
CS(=O)(=O)c1ccc2nc(NC(=O)Nc3ccccc3F)sc2c1 | -0.4 | -1.6 | -206.1 | -4.8 | -1.4 | -1.4 | . | .
COc1ccc(-c2cc(C3CCN(CC(O)C(F)(F)F)CC3)[nH]n2)cc1 (configuration not stated) | 0.5 | . | 3.3 | 1.4 | . | -11.8 | . | .
CC1=CC(=Nc2c(C)n(C)n(-c3ccccc3)c2=O)C=CC1=O | 9.7 | 10.5 | 69.0* | -3.9 | 3.8 | 2.4 | 7.5 | .
O=C(c1nn2c(C(F)(F)F)cc(-c3ccco3)nc2c1Br)N1CCCc2ccccc21 | -5.7 | 67.7 | 56.7* | 1.3 | 6.5 | 34.0 | 44.0* | 48.3*
O=C(OCCN1C(=O)c2cccc3c(N4CCOCC4)ccc(c23)C1=O)c1ccc(Cl)cc1 | 5.8 | 6.5 | 72.9* | -22.3 | 4.2 | 33.3 | 53.5* | 69.2*
COc1ccc(C2(c3ccc(OC)cc3)NC(=O)N(CC(=O)N(C)C)C2=O)cc1 | 0.7 | -9.7 | 13.2 | 2.0 | -6.0 | 2.0 | . | .
O=C(CCl)Nc1ccc(-c2ccccc2)cc1 | 5.8 | 5.1 | 96.0* | 60.8* | -24.5 | 91.6* | 98.7* | 50.3*
COc1ccccc1C(=O)NCC(=O)OCC(=O)N1CC(C)OC(C)C1 (configuration not stated) | . | . | 10.4 | . | . | . | . | .
SMILES | SKKanGAS inh | CSC inhib | Mdm2-MdmX inh | T cruzi inh | Beta cell apopt | Calb FLC | Mdm2-MdmX conf | FLuc counter
COc1ccc2c(c1)OC[C@H]1[C@H]2N2C(=O)CN(Cc3ccc(C)cc3)C(=O)[C@@]2(C)[C@H]1c1ccccc1 | . | 1.3 | 6.9 | . | -7.6 | . | . | .
CCn1cc(CN2CCCC(C(=O)Nc3cccc(-c4cc5ccccc5[nH]4)c3)C2)cn1 (configuration not stated) | 2.1 | -18.9 | 42.6 | 35.7 | -0.6 | 1.9 | . | .
CC1(C)Cc2c(c(N3CCOCC3)nc3sc(-c4ccc(C(=O)O)o4)c(N)c23)CO1 | 22.0 | 2.3 | 15.3 | -3.8 | 4.4 | -8.0 | . | .
Cc1cc(Nc2nc3ccccc3nc2Cl)n(-c2ccc([N+](=O)[O-])cc2)n1 | 7.4 | 34.5 | 95.9* | 55.5* | 76.8* | -1.0 | 48.9* | 51.5*
CCn1c(=O)cc(SCC(=O)Nc2ccc(OC)c(OC)c2)c2ccccc21 | -3.2 | 5.9 | 51.9* | 2.1 | 0.7 | -10.6 | 42.8* | 58.0*
COc1cccc(-c2sc3ccc(OC)cc3c2-c2ccc(OCCN3CCCC3)cc2)c1 | . | . | 69.3* | . | . | . | 33.0 | 27.8
O=C(CCS(=O)(=O)c1ccccc1)Nc1nc2ccc(F)cc2s1 | 13.5 | 39.3 | 67.1* | 19.1 | -4.9 | -0.5 | 65.3* | 71.7*
CCCc1nc(C)cc(N2CCN(c3ccccc3)CC2)n1 | -3.6 | 24.0 | -28.8 | 9.9 | -4.4 | 3.2 | . | .
Cc1cccc(OCC(=O)NCC(C)(C)N2CCOCC2)c1 | . | . | -18.8 | . | -9.5 | . | . | .
COc1cc(/C=N/Nc2nc(Nc3ccccc3)nc(N3CCOCC3)n2)ccc1OC(=O)c1ccco1 | 28.6 | 13.7 | 51.9* | 62.3* | -4.0 | 9.5 | 21.2 | .
Cc1cc(-c2nnc(SCC(=O)Nc3ccccc3C(F)(F)F)o2)c(C)n1-c1ccccc1 | -2.7 | -7.6 | 75.5* | 13.3 | -1.5 | 1.2 | 76.9* | 103.4*
O=C(O)CCC(=O)Nc1ccc(-c2csc(Nc3cccc4ccccc34)n2)cc1 | . | -8.3 | -17.3 | . | -0.7 | . | . | .
COc1cccc(-c2sc3cc(OC)c(OC)cc3c2-c2ccc(OCCN3CCCCC3)cc2)c1 | . | . | 78.3* | . | . | . | 23.4 | .
O=C(Cn1cnc2c(nnn2-c2cccc(F)c2)c1=O)Nc1ccc2c(c1)OCCO2 | 36.7 | -12.0 | 52.1* | -6.9 | . | -8.4 | 20.7 | .
Cc1ccccc1NC(=S)NCc1ccc2c(c1)cc(C)n2C | 7.4 | -1.0 | 68.2* | 24.3 | 6.3 | -9.9 | 47.6* | 62.2*
CCCCn1c(CCC(=O)O)nc2cc(S(=O)(=O)N3CCCC3)ccc21 | . | 2.8 | -4.9 | . | 0.9 | . | . | .
Cc1ccc(-c2c(C#N)c(N)n3c(nc4ccccc43)c2C#N)cc1 | 52.2* | 70.7 | 77.2* | 26.4 | 80.3* | -3.1 | 54.9* | 57.7*
CCCn1c(=S)[nH]c2cc(C(=O)NCC3CCCO3)ccc2c1=O (configuration not stated) | 3.6 | 13.9 | 15.4 | -13.6 | 1.3 | -6.6 | . | .
COc1ccc(Cl)cc1NC(=O)Cn1cccc1 | -0.4 | -0.6 | -18.4 | -15.6 | -7.2 | -31.0 | . | .

Source: PubChem BioAssay
